Assay [1] addresses T1, NF-kappa-B inhibitor alpha (Homo sapiens) (UniProt P25963).
T1 sequence (whole entry): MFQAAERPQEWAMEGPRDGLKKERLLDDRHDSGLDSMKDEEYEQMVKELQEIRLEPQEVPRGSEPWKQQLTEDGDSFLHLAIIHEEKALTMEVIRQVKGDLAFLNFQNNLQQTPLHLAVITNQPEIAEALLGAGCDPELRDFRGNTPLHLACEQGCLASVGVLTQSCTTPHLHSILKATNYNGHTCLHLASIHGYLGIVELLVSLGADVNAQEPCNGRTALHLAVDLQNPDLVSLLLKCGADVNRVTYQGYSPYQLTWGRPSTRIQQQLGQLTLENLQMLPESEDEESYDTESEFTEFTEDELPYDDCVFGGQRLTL
As to the kind of experiment: Inhibition of IkappaBalpha phosphorylation level in TNFalpha-stimulated HUVECtert at 2 uM pretreated for 30 mins followed by TNFalpha stimulation measured after 5 to 15 mins by Western blot analysis. Summed up:
(§1)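 HUVECtert on gelatin-coated dishes pretreated with 2 μM agent or 0.1% DMSO, then TNFα 10 ng/mL; p-IKKα/β, p-IκBα and total IκBα immunoblotted at 5 or 15 min post-stimulation, actin loading control; means ± SD, n = 3, one-way ANOVA/Dunnett.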
(In general: Immunoblotting shows a protein as a band on a membrane.)

For assay [2], the species on record is Homo sapiens. As to the kind of experiment: Inhibition of NF-kappaB in HUVECtert assessed as reduction in TNFalpha-induced E-selectin mRNA expression level at 0.5 to 5 uM pretreated for 30 mins followed by TNFalpha stimulation measured after 2 hrs by qRT-PCR analysis. In general terms: In qPCR the cycle at which signal appears reflects the starting amount.

Assay [3] addresses T1, NF-kappa-B inhibitor alpha (Homo sapiens). The experiment in a line: Inhibition of IkappaBalpha degradation in TNFalpha-stimulated HUVECtert at 2 uM pretreated for 30 mins followed by TNFalpha stimulation measured after 5 to 15 mins by Western blot analysis. The essentials: as §1
The species named for assay [4] is Homo sapiens. As to the kind of experiment: Inhibition of de novo protein synthesis in HUVECtert at 2 to 5 uM after 30 mins by Click-iT OPP/Alexa fluor 488 picolyl azide reagent based confocal fluorescence microscopy. Format: functional. The essentials:
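Cells on gelatin coverslips (24 h) exposed 30 min to agent (2 or 5 μM; cycloheximide 1, 3.5, 35 μM) or 0.1% DMSO, then 20 μM OPP for 30 min; formaldehyde fixation, Triton permeabilisation, Alexa 488 picolyl azide click reaction 30 min, nuclear counterstain; confocal imaging at 10×, constant gain and exposure.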

The species entered for assay [5] is Homo sapiens. The experiment in a line: Reduction in survivin level in HUVECtert at 2 uM measured up to 480 mins by Western blot analysis. It is filed as functional. The essentials:
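HUVECtert treated with 1 μM cycloheximide, 2 μM agent, vehicle, or left untreated for a time course; cyclin D1 or survivin by Western blot, actin loading control; means ± SD of three blots, one-way ANOVA/Dunnett versus untreated.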

Assay [6] addresses T2, Inhibitor of nuclear factor kappa-B kinase subunit beta (Homo sapiens) (UniProt O14920).
T2 sequence (whole entry): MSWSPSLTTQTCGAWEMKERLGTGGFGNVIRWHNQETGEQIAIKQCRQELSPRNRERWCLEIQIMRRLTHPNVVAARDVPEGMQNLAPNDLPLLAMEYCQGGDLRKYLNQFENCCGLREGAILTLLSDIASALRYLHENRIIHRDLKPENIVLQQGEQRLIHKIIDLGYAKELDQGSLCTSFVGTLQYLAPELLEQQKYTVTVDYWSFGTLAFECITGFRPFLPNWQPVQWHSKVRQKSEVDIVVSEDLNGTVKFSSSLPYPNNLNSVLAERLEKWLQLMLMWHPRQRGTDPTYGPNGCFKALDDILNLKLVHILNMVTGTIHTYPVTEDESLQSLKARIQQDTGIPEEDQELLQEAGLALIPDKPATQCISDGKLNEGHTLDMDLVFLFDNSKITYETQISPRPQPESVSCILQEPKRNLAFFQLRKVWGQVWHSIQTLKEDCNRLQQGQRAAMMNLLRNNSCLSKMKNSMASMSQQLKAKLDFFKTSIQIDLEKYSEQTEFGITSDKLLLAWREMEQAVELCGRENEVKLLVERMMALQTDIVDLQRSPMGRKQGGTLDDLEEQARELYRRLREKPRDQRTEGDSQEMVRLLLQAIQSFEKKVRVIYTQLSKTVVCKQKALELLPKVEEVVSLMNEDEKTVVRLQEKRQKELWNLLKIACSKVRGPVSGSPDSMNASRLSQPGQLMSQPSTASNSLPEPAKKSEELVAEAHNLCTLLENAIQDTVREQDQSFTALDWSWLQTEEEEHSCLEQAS
As to the kind of experiment: Inhibition of IKKbeta phosphorylation level in TNFalpha-stimulated HUVECtert at 2 uM pretreated for 30 mins followed by TNFalpha stimulation measured after 5 to 15 mins by Western blot analysis. Summed up: as §1

Assay [7] is filed under the species Homo sapiens. As to the kind of experiment: Inhibition of NF-kappaB in HUVECtert assessed as reduction in TNFalpha-induced VCAM-1 mRNA expression level at 0.5 uM pretreated for 30 mins followed by TNFalpha stimulation measured after 4 hrs by qRT-PCR analysis.
For assay [8], the species on record is Homo sapiens. The experiment in a line: Reduction in cyclin A level in HUVECtert at 2 uM after 8 hrs by Western blot analysis. It is filed as functional.
The species named for assay [9] is Homo sapiens. The experiment in a line: Inhibition of NF-kappaB in HUVECtert assessed as reduction in TNFalpha-induced VCAM-1 mRNA expression level at 5 uM pretreated for 30 mins followed by TNFalpha stimulation measured after 4 hrs by qRT-PCR analysis.
Assay [10] is described as follows: (§2) Inhibition of NF-kappaB in HUVECtert assessed as reduction in TNFalpha-induced E-selectin expression level pretreated for 30 mins followed by TNFalpha stimulation measured after 5 hrs by flow cytometry. On the set-up: species or system Homo sapiens. Summed up:
(§3)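 FITC-antibody surface staining, flow cytometry; expression relative to TNFα-stimulated control. Parthenolide 10 μM as positive control; means ± SD, n = 3, one-way ANOVA/Dunnett versus vehicle.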
In general terms: In flow cytometry, cells or beads pass a laser one at a time.

The species entered for assay [11] is Homo sapiens. The description is as §2. The essentials: as §3
Assay [12] is filed under the species Homo sapiens. As to the kind of experiment: Reduction in p53 level in HUVECtert at 2 uM after 8 hrs by Western blot analysis. Format: functional.

Calls of active or inactive are those of the source. No cut-off for these calls is given here.

Broadly, the IC50 is the concentration that gives 50% inhibition.

Turning to `CC1=CC(=O)[C@@H](O)[C@@]2(C)[C@H]1CC(=O)[C@@]1(C)[C@H]3C(=O)O[C@H]([C@@H]3C)[C@H](O)[C@@H]12` [EURYCOMALACTONE], the inhibition entry (in assay [1]; in the assay listed under Homo sapiens [2]; in assay [3]; in assay [6]; in the assay listed under Homo sapiens [7]) was “inactive” each time. The inhibition entry in the assay listed under Homo sapiens [4] and in the assay listed under Homo sapiens [9] was “Active” throughout. Moreover, the outcome in the assay listed under Homo sapiens [5], in the assay listed under Homo sapiens [8] and in the assay filed under Homo sapiens [12] was inactive. The IC50 in assay [10] turned out to be 560 nM. For the same compound, the inhibition result in the assay filed under Homo sapiens [11] was “Dose-dependent effect”.

The values above are taken from ChEMBL document CHEMBL4138188, “Eurycomalactone Inhibits Expression of Endothelial Adhesion Molecules at a Post-Transcriptional Level” (J Nat Prod, 2017).
